For data set [1], the target named is T1, SGLT1 (Homo sapiens, UniProt P13866).
T1 sequence (P13866 1-664): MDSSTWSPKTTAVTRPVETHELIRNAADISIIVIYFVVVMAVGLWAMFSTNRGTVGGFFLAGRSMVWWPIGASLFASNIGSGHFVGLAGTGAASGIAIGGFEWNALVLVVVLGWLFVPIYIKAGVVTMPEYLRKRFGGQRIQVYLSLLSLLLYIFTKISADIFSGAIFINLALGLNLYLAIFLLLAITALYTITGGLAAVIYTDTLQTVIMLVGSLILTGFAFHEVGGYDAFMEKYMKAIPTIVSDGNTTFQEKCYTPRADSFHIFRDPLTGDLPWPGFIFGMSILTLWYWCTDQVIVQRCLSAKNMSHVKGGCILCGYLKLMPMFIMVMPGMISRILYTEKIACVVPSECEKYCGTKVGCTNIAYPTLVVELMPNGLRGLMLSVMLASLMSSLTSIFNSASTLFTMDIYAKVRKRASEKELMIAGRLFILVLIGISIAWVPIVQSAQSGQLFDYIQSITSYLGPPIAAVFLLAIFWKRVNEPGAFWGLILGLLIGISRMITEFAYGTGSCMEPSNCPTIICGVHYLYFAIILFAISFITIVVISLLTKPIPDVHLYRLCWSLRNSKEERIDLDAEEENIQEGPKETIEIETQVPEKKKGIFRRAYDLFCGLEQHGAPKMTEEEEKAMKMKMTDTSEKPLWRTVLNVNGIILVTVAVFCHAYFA
Put plainly: Flavonoid uptake/transport in Caco-2 BBe1 cells with phloridzin. In kind it is in vitro ADME. The conditions noted are these: 50 μM flavonoid, 4 h; for effect of phloridzin on cellular uptake and transport of the flavonoid / effect of phloridzin on cellular uptake of the flavonoid: 1 μM phloridzin; for fold change of glycoside transport by phloridzin-mediated inhibition: 1 μM phloridzin 30 min pretreatment, basolateral transport; for effect of phloridzin on cellular uptake of the flavonoid: cell lysate. The method in brief:
(§1)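 Quantitation was by HPLC on a phenyl-hexyl column (DAD, 360 and 520 nm), using external standard curves from 0–50 μM. Values are expressed as percent of the amount added apically. Data are mean ± SEM of at least three independent experiments.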

Data set [2] concerns Caco-2 BBe1 cells. Description: Cellular glucose. Format: cell-based, human. Conditions: 50 μM, 2 h pretreatment, 2-NBDG fluorescence, vs positive control. The gist of the method:
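Cells seeded at 1 × 10^5 per well and grown overnight, then PBS-washed. Pretreated with 50 μM test compound in glucose-free DMEM for 2 h. Glucose-free DMEM containing 300 μg/mL 2-NBDG was then added for another 2 h. After a PBS wash, fluorescence was read at ex 485/em 535 nm and compared with the positive control group.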

Data set [3] has as its system Caco-2 BBe1 monolayers. In kind it is in vitro ADME, human. Conditions: 50 μM apical, 0.5, 2 and 4 h, cell lysate and basolateral compartment. The gist of the method:
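Cells at passage 50–60 were grown on PET inserts (3 × 10^4 cells/well) in supplemented high-glucose DMEM at 37 °C, 5% CO2. Monolayers with TEER >400 Ω cm2 on day 9 were used. 50 μM test compound in HBSS pH 6.4 was applied apically, with HBSS/10 mM HEPES pH 7.4 basolaterally. Basolateral medium and sonicated, methanol/2% FA-extracted lysates were sampled at 0.5, 2 and 4 h.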

In data set [4] the target is T2, GLUT2 (Homo sapiens, UniProt P11168).
T2 sequence (P11168 1-524): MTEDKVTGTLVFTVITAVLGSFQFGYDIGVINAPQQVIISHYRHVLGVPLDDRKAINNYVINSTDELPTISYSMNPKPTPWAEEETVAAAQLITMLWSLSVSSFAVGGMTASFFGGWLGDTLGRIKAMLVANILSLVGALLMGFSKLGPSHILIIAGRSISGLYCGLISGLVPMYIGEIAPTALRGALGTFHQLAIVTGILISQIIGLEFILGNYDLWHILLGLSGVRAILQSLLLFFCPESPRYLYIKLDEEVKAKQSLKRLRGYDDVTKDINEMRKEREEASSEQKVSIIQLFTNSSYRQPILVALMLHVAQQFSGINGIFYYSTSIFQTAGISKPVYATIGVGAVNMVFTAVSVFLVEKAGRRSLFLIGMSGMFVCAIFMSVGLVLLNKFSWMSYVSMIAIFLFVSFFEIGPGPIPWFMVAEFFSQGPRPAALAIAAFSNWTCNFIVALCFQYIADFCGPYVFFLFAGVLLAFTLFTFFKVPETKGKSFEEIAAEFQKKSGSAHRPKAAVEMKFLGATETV
Description: Flavonoid uptake/transport in Caco-2 BBe1 cells with phloretin. In kind it is in vitro ADME. Conditions: 1 μM phloretin, 50 μM flavonoid, 4 h, cell lysate. The method in brief:
as §1
On the technique in general: Passage across Caco-2 layers is used to estimate intestinal permeability.

Data set [5] deals with Caco-2 cells. The conditions noted are these: SGLT1-depended manner; cited from earlier work.

Molecules are shown by their SMILES. Entries after “also recorded” stand apart in the source; their conditions may differ.

On to `O=c1c(O)c(-c2ccc(O)c(O)c2)oc2cc(O)cc(O)c12` [quercetin], for which, in data set [1], the “effect of phloridzin on cellular uptake and transport of the flavonoid” value was “no effect on the uptake and transport”. In data set [2], the “inhibition of glucose uptake” value is reported as “significantly blocked the glucose uptake”. Further, in data set [3], the “cellular uptake and transport kinetics” value was “both concentrations continued to increase; also recorded: readily permeated into the intestinal mucosa within 2 h”.

Regarding `OC[C@H]1O[C@@H](Oc2cc3c(O[C@@H]4O[C@H](CO)[C@@H](O)[C@H](O)[C@H]4O)cc(O)cc3[o+]c2-c2ccc(O)c(O)c2)[C@H](O)[C@@H](O)[C@@H]1O` [cyanin, cyanidin 3,5-diglucoside], in data set [1], the “fold change of glycoside transport by phloridzin-mediated inhibition” value (“fold change … by phloridzin-mediated inhibition” below) stood at 6.45 fold; the “effect of phloridzin on cellular uptake and transport of the flavonoid” value was “significantly reduced the amount of cellular and transported”; the “effect of phloridzin on cellular uptake of the flavonoid” value is on record as “significantly inhibited by phloridzin”. Also, the “cellular uptake and transport kinetics” value in data set [3] is reported as “continued to increase as the incubation period extends from 30 min to 4 h”. Further, the “effect of phloretin on cellular uptake of the flavonoid” value in data set [4] is “significantly inhibited cellular uptake”.

In the case of `Oc1cc(O)c2cc(O)c(-c3ccc(O)c(O)c3)[o+]c2c1` [cyanidin], in data set [1], the “effect of phloridzin on cellular uptake and transport of the flavonoid” value is “no effect on the uptake and transport”. The “inhibition of glucose uptake” value in data set [2] is “significantly blocked the glucose uptake”. Also, the “cellular uptake and transport kinetics” value in data set [3] is recorded as “noticeable decrease; also recorded: readily permeated into the intestinal mucosa within 2 h”.

`C[C@@H]1O[C@@H](OC[C@H]2O[C@@H](Oc3c(-c4ccc(O)c(O)c4)oc4cc(O)cc(O)c4c3=O)[C@H](O)[C@@H](O)[C@@H]2O)[C@H](O)[C@H](O)[C@H]1O` [rutin, quercetin 3-rutinoside]: in data set [1], the “fold change … by phloridzin-mediated inhibition” value was 5.77 fold; the “effect of phloridzin on cellular uptake and transport of the flavonoid” value was “significantly reduced the amount of cellular and transported”. For the same molecule, the “inhibition of glucose uptake” value in data set [5] is “inhibited glucose uptake”.

As to `OC[C@H]1O[C@@H](Oc2cc3c(O)cc(O)cc3[o+]c2-c2ccc(O)c(O)c2)[C@H](O)[C@@H](O)[C@@H]1O` [C-3-G, cyanidin 3-O-glucoside], in data set [1], the “fold change … by phloridzin-mediated inhibition” value was found to be 3.29 fold; the “effect of phloridzin on cellular uptake and transport of the flavonoid” value is “significantly reduced the amount of cellular and transported”; the “effect of phloridzin on cellular uptake of the flavonoid” value is reported as “less significant”. Also, the “cellular uptake and transport kinetics” value in data set [3] is “continued to increase as the incubation period extends from 30 min to 4 h”.

Regarding `O=c1c(O[C@@H]2O[C@H](CO)[C@@H](O)[C@H](O)[C@H]2O)c(-c2ccc(O)c(O)c2)oc2cc(O)cc(O)c12` [Q-3-G, quercetin 3-β-D-glucoside], in data set [1], the “fold change … by phloridzin-mediated inhibition” value was 2.31 fold; the “effect of phloridzin on cellular uptake and transport of the flavonoid” value is “significantly reduced the amount of cellular and transported”.

The values above are taken from publication PMC7240828 (ACS Omega, 2020).
